Data from ChEMBL document CHEMBL3227943, “Synthesis and mutagenicity of 5,11-dimethylchrysene and some methyl-oxidized derivatives of 5-methylchrysene” (J Med Chem, 1979).

Columns and labels:
[1] = system: Salmonella typhimurium; experiment: Toxicity in Salmonella typhimurium TA 100 at 5 to 100 ug in presence of Fischer-344 rat liver S9 fraction; format: organism-based, Salmonella enterica subsp. enterica serovar Typhimurium
Outline: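 Percent survivors were measured with diluted TA100 broth culture under the same S-9 plating conditions as the mutagenicity assay, except that excess histidine was added to the top agar.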

[2] = system: Salmonella typhimurium; experiment: Mutagenic activity in Salmonella typhimurium TA 100 at 5 to 100 ug by Ames test in presence of Fischer-344 rat liver S9 fraction relative to 5-methylchrysene
[3] = system: Salmonella typhimurium; experiment: Mutagenic activity in Salmonella typhimurium TA 100 at 5 to 100 ug by Ames test in presence of Fischer-344 rat liver S9 fraction; format: toxicity, organism-based, Salmonella enterica subsp. enterica serovar Typhimurium
Outline: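 TA100 plate-incorporation assay: compound in 50 µL Me₂SO, 0.1 mL overnight broth culture, 200 µL S-9 mix and 2 mL top agar (45 °C), poured on minimal glucose agar. S-9 from Aroclor 1254-induced rats (500 mg/kg, 5 days earlier); mix per mL: 100 µmol K phosphate pH 7.4, 8 µmol MgCl₂, 5 µmol G6P, 4 µmol NADP⁺. His⁺ revertants/plate, mean of four trials.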

[4] = system: Salmonella typhimurium; experiment: Mutagenic activity in Salmonella typhimurium TA 100 at 5 to 100 ug by Ames test in absence of Fischer-344 rat liver S9 fraction; format: toxicity, organism-based, Salmonella enterica subsp. enterica serovar Typhimurium; settings: in vivo
[5] = system: Salmonella typhimurium; experiment: Mutagenic activity in Salmonella typhimurium TA 100 at 50 ug by Ames test in absence of Fischer-344 rat liver S9 fraction; format: toxicity, organism-based, Salmonella enterica subsp. enterica serovar Typhimurium; settings: in vivo

Structure (SMILES) | Activity [1] | Activity [2] | Activity [3] | Activity [4] | Activity [5]
COC(=O)c1cc2ccccc2c2ccc3ccccc3c12 | Non-toxic | Non-toxic |  |  | 
Cc1cc2ccccc2c2ccc3ccccc3c12 | Non-toxic |  | Toxic |  | 
Cc1cc2ccccc2c2c(C)cc3ccccc3c12 | Non-toxic |  | Toxic |  | 
OCc1cc2ccccc2c2ccc3c(c12)CCCC3 | Non-toxic | Non-toxic |  |  | 
CC(=O)OCc1cc2ccccc2c2ccc3ccccc3c12 | Non-toxic | Non-toxic |  |  | 
O=c1oc2cccc3ccc4c5ccccc5cc1c4c32 | Non-toxic |  | Toxic | Non-toxic | 
Cc1cc2ccccc2c2ccc3c(c12)C=CC(O)C3O (stereo not drawn) |  |  |  |  | Toxic
COC(=O)c1cc2ccccc2c2ccc3c(c12)CCCC3 | Non-toxic | Non-toxic |  |  | 
OCc1cc2ccccc2c2ccc3ccccc3c12 | Non-toxic | Non-toxic |  |  | 
